High-throughput results from PubChem.
The list is not random: actives were taken first. Their share in the collection is about 1.3%.
PfG6PD inh = PfG6PD (Plasmodium falciparum) enzyme inhibition; inhibition, % at 20 µM; 0.78% of 350,000 active; PfGluPho enzyme, NADPH resazurin-diaphorase fluorescence;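 active means inhibition reaching at least a set limit at 20 µM in the primary screen, cut at about 59% in these data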;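 further: 0% = DMSO wells with substrate and 100% = DMSO wells lacking glucose-6-phosphate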
TbHK1 inh = T. brucei hexokinase 1 inhibition | inhibition, % at 10 µM | AID 1430 | 0.11% of 220,000 active | recombinant TbHK1, G6PDH-coupled NADH A340;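 active means inhibition of 50% or more in the single-dose primary screen; inactive means inhibition below 50%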
Diaphorase inh = inhibits diaphorase or chemically oxidizes, flagging diaphorase assay artifacts. diaphorase resazurin-to-resorufin fluorescence, NADH, 16 min; bacterial (C. kluyveri) enzyme, not human. 0.69% of 190,000 active. AID 1217. inhibition, % at 20 µM;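 active means primary screen inhibition at 20 µM above a set limit, cut at about 50% in these data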;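 further: plate controls were DMSO with full reaction for no effect and wells lacking NADH for full effect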
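Test system: bacterial diaphorase enzyme (C. kluyveri); Quantity: 0.14 U/mL diaphorase, enzyme working solution; Times: reaction incubation of 16 min at room temperature; Measured by: fluorescence of resorufin formed from resazurin, Ex 544/Em 590 nm; Benchmarks: positive control minus NADH, DMSO neutral control.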
Diaphorase act = counter-screen for diaphorase-based assays: diaphorase activators and chemical reducers; Diaphorase/resazurin coupled assay, resorufin fluorescence, 16 min; active compounds read high; 1 = vehicle wells, 0 = NADH-free wells; 0.005% of 190,000 active; activation factor at 20 µM;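 active means diaphorase activity raised at least twofold by the compound at 20 µM; inactive means activation factor below 2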
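System – purified diaphorase enzyme from Clostridium kluyveri · Input – enzyme 0.07 U/mL final · Also added – final NADH 0.114 mM, resazurin 0.1 mM · Measured by – fluorescence of resorufin, 544 nm excitation, 590 nm emission · Timing – 16 min enzyme reaction, ambient temperature · Measure – resorufin increase flagging diaphorase activators or reducers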
HKDC1 inhibitor = inhibitors of human hexokinase HKDC1 | Q2TB90 | recombinant HKDC1, G6PDH/diaphorase resazurin coupled fluorescence | inhibition, % at 20 µM | 0.16% of 340,000 active | AID 493160;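 active means inhibition above about 35% when tested at 20 µM, limit read from the data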;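 further: plate controls were DMSO wells with enzyme for no effect and DMSO wells lacking enzyme for full effect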
Target sequence (Q2TB90 whole entry, looked up): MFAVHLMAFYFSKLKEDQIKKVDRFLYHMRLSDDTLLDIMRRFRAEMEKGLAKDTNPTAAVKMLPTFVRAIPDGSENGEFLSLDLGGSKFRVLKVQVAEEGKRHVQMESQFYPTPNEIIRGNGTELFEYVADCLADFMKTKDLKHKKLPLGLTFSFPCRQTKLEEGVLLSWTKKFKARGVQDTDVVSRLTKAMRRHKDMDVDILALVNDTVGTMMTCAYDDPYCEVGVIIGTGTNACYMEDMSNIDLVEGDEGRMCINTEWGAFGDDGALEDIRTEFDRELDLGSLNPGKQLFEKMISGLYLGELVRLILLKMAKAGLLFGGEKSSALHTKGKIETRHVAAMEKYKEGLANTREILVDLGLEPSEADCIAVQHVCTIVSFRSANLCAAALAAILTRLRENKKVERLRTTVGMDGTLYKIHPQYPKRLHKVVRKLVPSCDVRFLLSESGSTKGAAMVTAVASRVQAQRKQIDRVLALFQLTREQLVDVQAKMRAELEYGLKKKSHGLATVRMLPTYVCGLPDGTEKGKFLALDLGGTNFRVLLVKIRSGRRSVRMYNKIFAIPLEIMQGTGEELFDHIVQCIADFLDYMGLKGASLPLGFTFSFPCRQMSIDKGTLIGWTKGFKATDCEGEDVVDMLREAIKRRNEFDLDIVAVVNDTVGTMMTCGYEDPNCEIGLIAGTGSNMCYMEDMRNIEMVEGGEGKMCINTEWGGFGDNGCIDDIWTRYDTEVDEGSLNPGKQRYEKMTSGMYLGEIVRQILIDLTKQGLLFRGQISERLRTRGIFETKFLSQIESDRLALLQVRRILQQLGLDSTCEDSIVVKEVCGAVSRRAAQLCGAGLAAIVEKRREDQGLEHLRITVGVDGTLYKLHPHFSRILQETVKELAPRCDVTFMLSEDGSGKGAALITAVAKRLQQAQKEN
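System: Recombinant HKDC1 hexokinase | Amount: HKDC1 at 5 µg/mL | Reagent: Glucose with 1 mM ATP | Doses: Single 20 µM dose | Incubation: Reaction time 90 min, room temperature, protected from light | Signal: Coupled resazurin fluorescence, excitation 525 nm, emission 613 nm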
G6PDH CS = counter-screen for G6PDH assay hits: L. mesenteroides G6PDH inhibition; Purified L. mesenteroides G6PDH, diaphorase/resazurin coupled fluorescence, 45 min; inhibition, % at 5 µM; 0.12% of 200,000 active; in the data active means inhibition above about 50%
PfGluPho conf = PfG6PD inhibition, single-dose confirmed. 34% of 2,400 active. shares compounds with PfG6PD inh. recombinant PfGluPho, NADPH-diaphorase-resazurin fluorescence. inhibition, % at 20 µM;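 active means inhibition of at least 50% at 20 µM in any single replicate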;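 further: 0% = DMSO with substrate and 100% = DMSO lacking glucose-6-phosphate substrate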
Diaph ctr 10uM = diaphorase inhibition or oxidation at 10 uM NADPH; shares compounds with PfG6PD inh; diaphorase-coupled resazurin reduction, fluorescence, NADPH 10 uM; inhibition, % at 20 µM; 39% of 820 active; AID 504862;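 active means average inhibition reaching 50% or more with the compound at 20 µM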;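 further: resorufin red fluorescence formed as diaphorase reduces resazurin using NADPH; 0% = DMSO with enzyme and 100% = DMSO without enzyme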
Diaph ctr 30uM = inhibits diaphorase or oxidizes, flagging false PfG6PD hits | shares compounds with PfG6PD inh | Diaphorase/resazurin coupled assay, resorufin fluorescence, 30 uM NADPH | inhibition, % at 20 µM | 29% of 820 active | AID 504863;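 active means inhibition averaging 50% or more, tested at 20 µM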;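 further: 0% = DMSO with enzyme and 100% = DMSO wells lacking diaphorase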
* hit, by the source's call; / = no result given.

SMILES	PfG6PD inh	TbHK1 inh	Diaphorase inh	Diaphorase act	HKDC1 inhibitor	G6PDH CS	PfGluPho conf	others
COc1ccc2[nH]c(C)cc(=O)c2c1	9.9	-15.4	9.7	0.9	-8.2	4.0	/
CCOC(=O)c1c(NC(=O)C(Sc2ccccc2)c2ccccc2)sc(C(N)=O)c1C (stereo not given)	61.1*	-1.8	35.8	0.6	0.1	10.0	1.9
O=[N+]([O-])c1c(Nc2ccc(O)cc2)cc(Cl)c2nonc12	60.0*	/	/	/	17.2	/	23.4
CCc1cc(-c2n[nH]c(C)c2-c2nc3ccccc3n2C)c(O)cc1O	61.1*	-2.0	11.2	0.9	0.6	19.1	48.6*	Diaph ctr 10uM=28.1;Diaph ctr 30uM=25.9
Cc1ccc(-c2nc3cc(NS(=O)(=O)c4ccc(C)cc4)ccc3o2)cc1	22.0	-4.8	24.5	0.8	-3.7	5.6	/
O=C(CN1CCN(c2ccc(O)cc2)CC1)NCC(=O)Nc1ccc(F)c(F)c1F	67.0*	/	/	/	3.4	/	33.1
C=CCOc1c(Cl)cc(CNc2ccc3[nH]c(=O)[nH]c3c2)cc1OC	63.8*	-1.0	35.6	0.6	9.8	3.3	58.3*	Diaph ctr 10uM=20.6;Diaph ctr 30uM=17.6
CCc1c(C)sc(NC(=O)Cn2nc(C)c([N+](=O)[O-])c2C)c1C(N)=O	69.0*	-4.7	5.1	0.9	-3.6	7.2	28.6
Cc1ccc(/C=N/n2c(-c3cccnc3)n[nH]c2=S)o1	13.5	-26.8	/	/	-8.3	/	/
O=C(c1cccs1)N1CCCC(c2nc3c(nnn3Cc3c(Cl)cccc3Cl)c(=O)[nH]2)C1 (stereo not given)	-9.9	/	/	/	8.4	/	/
Cc1ccc(NCc2ccccc2O)cc1	4.4	0.5	18.0	0.8	8.2	8.2	/
CCOc1ccccc1C(=O)Nc1cc(Cl)ccc1O	67.0*	5.1	18.5	0.8	5.4	-36.5	-9.0
CC(C)NC(=O)N(C)C[C@@H]1Oc2cc(Br)ccc2S(=O)(=O)N([C@@H](C)CO)C[C@H]1C	3.7	/	/	/	/	/	/
CN(C)c1ccc(C=c2c3ccccc3n3c2cc(-c2ccc(Cl)cc2)[n+]3C)cc1	55.3	/	/	/	17.9	/	/
Cn1nc([N+](=O)[O-])c2c(-c3nc4ccccc4s3)c(N)n(C3CCCCC3)c2c1=O	77.1*	-19.4	2.2	1	11.2	5.3	-2.5
C=C1C(=O)c2sccc2C(c2ccc(OC)c(OC)c2)C1COC(C)=O (stereo not given)	10.6	/	/	/	25.8	/	/
CCOc1ccccc1-n1c(=S)sc2c(=O)n(-c3ccc(F)cc3)c(SCC(=O)O)nc21	68.8*	/	/	/	5.2	/	17.1
Cc1cc(C)c(S(=O)(=O)Oc2ccccc2[N+](=O)[O-])c(C)c1	15.7	/	/	/	-2.2	/	/
Cc1ccc2nc(-c3cccc(N)c3)[nH]c2c1	61.9*	-7.9	2.4	1	5.3	6.3	29.1
COc1cc(OC)cc(C(=O)N[C@H](C(=O)Nc2c(C)n(C)n(-c3ccccc3)c2=O)C(C)C)c1	-3.5	/	/	/	-7.0	/	/
CCCn1c(/C=C/c2ccccc2)nc2ccccc21	59.2*	-41.1	0.1	1	-3.9	4.5	10.3
Cc1ccc(Nc2cc(C)nc(-c3ccccc3)n2)cc1	65.4*	/	/	/	0.0	/	-3.5
CCCc1nc2c(=O)n(C)c(=O)nc-2n(C)n1	108.7*	6.9	46.5	0.5	3.3	56.3*	103.5*	Diaph ctr 10uM=98.2*;Diaph ctr 30uM=100.2*
CCOC(=O)N1CCN(CCC(=O)Nc2ccc(F)c(F)c2)CC1	10.6	/	/	/	-1.0	/	/
O=c1c2ccccc2sn1-c1cccc(Cl)c1	127.8*	/	/	/	/	/	104.1*	Diaph ctr 10uM=-10.7;Diaph ctr 30uM=3.1
SMILES	PfG6PD inh	TbHK1 inh	Diaphorase inh	Diaphorase act	HKDC1 inhibitor	G6PDH CS	PfGluPho conf	others
COc1ccc(S(=O)(=O)N2CCc3ccccc32)cc1C(=O)NCC(c1ccco1)N1CCCC1 (stereo not given)	-7.3	/	/	/	-2.4	/	/
O=C(c1ccccc1)c1ccc(C(=O)N2CCN(c3ccc(O)cc3)CC2)cc1	61.0*	/	/	/	-1.1	/	7.2
Cc1cc(C)c(NC(=S)NCC2CCN(C(C)c3ccccc3)C2)c(C)c1 (stereo not given)	84.5*	1.0	6.0	0.9	-9.2	0.6	75.7*	Diaph ctr 10uM=0.3;Diaph ctr 30uM=-2.5
Cc1ccc(C)c(S(=O)(=O)N2CCCC2CNC(=O)C(=O)NCC2CCCO2)c1 (stereo not given)	6.3	/	/	/	-2.5	/	/
Cc1cc(C)c2[nH]c(C(=O)Nc3ccc4c(c3)OCO4)cc2c1	60.6*	-1.4	/	/	3.9	/	2.5
COc1c2ccoc2c(OC[C@@H](O)C(C)(C)O)c2oc(=O)ccc12	9.4	-9.7	19.9	0.8	-2.5	14.9	/
Nc1ccccc1SSc1ccccc1N	68.8*	-6.1	/	/	-23.5	/	44.1
O=C(COC(=O)c1ccc(O)cc1)Nc1ccc2c(c1)OCO2	11.5	/	/	/	-2.6	/	/
CC(=O)Nc1ccc(NC(=O)C(=O)N/N=C/c2cccnc2)cc1	14.3	1.7	/	/	-3.6	/	/
C=CCc1c(C)[nH]c(=S)c(C#N)c1C	72.5*	17.5	37.6	0.6	1.3	8.4	56.2*	Diaph ctr 10uM=-13.2;Diaph ctr 30uM=-21.1
CCn1c(SCC(=O)c2ccc3c(c2)Cc2ccccc2-3)nnc1-c1ccc(N)cc1	0.2	-13.6	-5.4	1.1	-5.7	9.9	/
O=C(O)COn1c(-c2ccc(Cl)cc2)nc2ccc(Cl)cc21	60.3*	-1.9	5.5	0.9	-4.0	5.8	35.5
NC(=O)Cn1cc(C(=O)COc2ccccc2)c2ccccc21	/	-6.6	7.6	0.9	/	5.4	/
CN1CCSc2ccc(C(=O)Nc3cccc(F)c3)cc21	63.5*	-4.2	/	/	-5.0	/	14.4
Cc1cccc(C)c1OCc1nnc(NC(=O)CSc2ccc(Cl)cc2)s1	-6.7	12.5	11.6	0.9	-1.5	5.9	/
COc1ccccc1NC(=O)O/N=C(\N)c1ccccc1	4.0	0.6	/	/	-5.6	/	/
O=C1NC(C(=O)O)=CC(c2ccc([N+](=O)[O-])cc2)N1 (stereo not given)	64.9*	-20.9	/	/	-10.2	/	18.4
CC[n+]1c(/C=C2\C=C(C)CC(C)C2)sc2ccccc21 (stereo not given)	48.9	-19.6	15.2	0.8	9.6	3.0	/
CC(=O)Nc1ccc(S(=O)(=O)NNc2ccc([N+](=O)[O-])cc2)cc1	74.6*	/	/	/	2.1	/	33.4
Clc1ccc(-c2nc3ccc(Br)cn3c2Cc2ccccc2)cc1	87.7*	/	/	/	/	/	-4.3
COc1cc(C(=O)OCc2csc(CC(=O)Nc3ccccc3C)n2)ccc1OCC(C)C	14.8	/	/	/	0.7	/	/
CC(=O)Nc1ccc(S(=O)(=O)N2CCN(C(=O)c3ncoc3-c3cccc(F)c3)CC2)cc1	1.6	/	/	/	-8.4	/	/
CCc1ccc(C2CC(=O)N3CN(c4ccccc4)CSC3=C2C#N)cc1 (stereo not given)	77.7*	-7.5	54.8*	0.5	15.6	18.6	9.1
